In ChEMBL document CHEMBL3526081 (Drug Metab Dispos, 2011):

Key:
[1] = tested on: Liver microsome; assay: Drug metabolism in beagle dog liver microsomes assessed as 1alpha-hydroxylcinobufagin formation at 100 uM at 37 degC after 30 mins by UFLC-ESI-MS analysis in presence of NADPH-generating system; assay type: ADME, Canis lupus familiaris; conditions: 0.5 h
Summary of the method: (§1)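 Liver microsomes (0.3 mg protein/ml) incubated with 100 µM substrate at 37°C for 30 min, in 100 mM potassium phosphate pH 7.4 with NADPH-generating system (1 mM NADP+, 10 mM glucose 6-phosphate, 1 unit/ml G6PDH, 4 mM MgCl2). Acetonitrile ≤1% final. Stopped with ice-cold acetonitrile and centrifuged. Metabolites identified by UFLC-ESI-MS and quantified by UFLC-DAD at 294 nm against authentic standard curves.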

[2] = Drug metabolism in cynomolgus monkey liver microsomes assessed as 1alpha-hydroxylcinobufagin formation at 100 uM at 37 degC after 30 mins by UFLC-ESI-MS analysis in presence of NADPH-generating system; assay type: ADME, Macaca fascicularis; conditions: 0.5 h; summary of the method: as §1
[3] = Drug metabolism in Swiss-Hauschka (ICR) mouse liver microsomes assessed as 5beta-hydroxylcinobufagin formation at 100 uM at 37 degC after 30 mins by UFLC-ESI-MS analysis in presence of NADPH-generating system; assay type: ADME; conditions: 0.5 h; summary of the method: as §1
[4] = tested on: Liver microsome; assay: Drug metabolism in human liver microsomes assessed as 5beta-hydroxylcinobufagin formation at 100 uM at 37 degC after 30 mins by […] in presence of 1 uM ketoconazole CYP3A4 inhibitor; assay type: ADME; conditions: 0.5 h
[5] = tested on: Liver microsome; assay: Drug metabolism in human liver microsomes assessed as 5beta-hydroxylcinobufagin formation at 100 uM at 37 degC after 30 mins by UFLC-ESI-MS analysis in presence of 10 uM furafylline CYP1A2 inhibitor; assay type: ADME; conditions: 0.5 h
Summary of the method: (§2)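 Pooled human liver microsomes (10 donors, both sexes) in 100 mM potassium phosphate pH 7.4 were incubated with CB and a selective P450 inhibitor. Reaction was started with NADPH-generating system after 3 min preincubation at 37°C and stopped with ice-cold acetonitrile. Hydroxylated products were quantified by UFLC-DAD at 294 nm; three experiments in duplicate.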

[6] = tested on: Liver microsome; assay: Drug metabolism in human liver microsomes assessed as 1alpha-hydroxylcinobufagin formation at 100 uM at 37 degC after 30 mins […] in presence of 50 uM triethylenethiophosphoramide CYP2B6 inhibitor; assay type: ADME; conditions: 0.5 h
[7] = tested on: Liver microsome; assay: Drug metabolism in human liver microsomes assessed as 5beta-hydroxylcinobufagin formation at 100 uM at 37 degC after 30 mins […] in presence of 50 uM triethylenethiophosphoramide CYP2B6 inhibitor; assay type: ADME; conditions: 0.5 h
[8] = tested on: Liver microsome; assay: Drug metabolism in human liver microsomes assessed as 1alpha-hydroxylcinobufagin formation at 100 uM at 37 degC after 30 mins […] in presence of 2 uM montelukast CYP2C8 inhibitor; assay type: ADME; conditions: 0.5 h
[9] = tested on: Liver microsome; assay: Drug metabolism in human liver microsomes assessed as 1alpha-hydroxylcinobufagin formation at 100 uM at 37 degC after 30 mins […] in presence of 10 uM sulfaphenazole CYP2C9 inhibitor; assay type: ADME; conditions: 0.5 h
[10] = tested on: Liver microsome; assay: Drug metabolism in human liver microsomes assessed as 5beta-hydroxylcinobufagin formation at 100 uM at 37 degC after 30 mins […] in presence of 10 uM sulfaphenazole CYP2C9 inhibitor; assay type: ADME; conditions: 0.5 h
[11] = tested on: Liver microsome; assay: Drug metabolism in human liver microsomes assessed as 1alpha-hydroxylcinobufagin formation at 100 uM at 37 degC after 30 mins […] in presence of 20 uM omeprazole CYP2C19 inhibitor; assay type: ADME; conditions: 0.5 h
[12] = tested on: Liver microsome; assay: Drug metabolism in human liver microsomes assessed as 5beta-hydroxylcinobufagin formation at 100 uM at 37 degC after 30 mins by UFLC-ESI-MS analysis in presence of 20 uM omeprazole CYP2C19 inhibitor; assay type: ADME; conditions: 0.5 h; summary of the method: as §2
[13] = tested on: Liver microsome; assay: Drug metabolism in human liver microsomes assessed as 1alpha-hydroxylcinobufagin formation at 100 uM at 37 degC after 30 mins by UFLC-ESI-MS analysis in presence of 10 uM quinidine CYP2D6 inhibitor; assay type: ADME; conditions: 0.5 h; summary of the method: as §2
[14] = tested on: Liver microsome; assay: Ratio of Vmax/Km in human liver microsomes assessed as 1alpha-hydroxylcinobufagin formation at 100 uM […] by UFLC-ESI-MS analysis; assay type: ADME; conditions: 0.5 h
[15] = Ratio of Vmax/Km in cynomolgus monkey liver microsomes assessed as 1alpha-hydroxylcinobufagin formation at 100 uM […] by UFLC-ESI-MS analysis; assay type: ADME, Macaca fascicularis; conditions: 0.5 h
[16] = tested on: Liver microsome; assay: Ratio of Vmax/Km in beagle dog liver microsomes assessed as 1alpha-hydroxylcinobufagin formation at 100 uM […] by UFLC-ESI-MS analysis; assay type: ADME, Canis lupus familiaris; conditions: 0.5 h
[17] = Drug metabolism in Colony-bred Chinese Bama minipig liver microsomes assessed as 5beta-hydroxylcinobufaginn formation per mg of protein at 100 uM at 37 degC after 30 mins by UFLC-ESI-MS analysis; assay type: ADME, Sus scrofa; conditions: pig, 0.5 h; summary of the method: as §1
[18] = tested on: Liver microsome; assay: Drug metabolism in human liver microsomes assessed as 5beta-hydroxylcinobufaginn formation at 100 uM […] by UFLC-ESI-MS analysis; assay type: ADME; conditions: 0.5 h, read-out: Km(app)
[19] = Drug metabolism in cynomolgus monkey liver microsomes assessed as 5beta-hydroxylcinobufaginn formation at 100 uM […] by UFLC-ESI-MS analysis; assay type: ADME, Macaca fascicularis; conditions: 0.5 h, read-out: Km(app)
[20] = Drug metabolism in Swiss-Hauschka (ICR) mouse liver microsomes assessed as 5beta-hydroxylcinobufaginn formation at 100 uM at 37 degC after 30 mins by UFLC-ESI-MS analysis; assay type: ADME; conditions: 0.5 h, read-out: Km(app); summary of the method: as §1
[21] = tested on: Liver microsome; assay: Ratio of Vmax/Km in human liver microsomes assessed as 5beta-hydroxylcinobufaginn formation at 100 uM at 37 degC […] by UFLC-ESI-MS analysis; assay type: ADME; conditions: 0.5 h
[22] = Drug metabolism in cynomolgus monkey liver microsomes assessed as 1alpha-hydroxylcinobufagin formation at 100 uM at 37 degC after 30 mins by UFLC-ESI-MS analysis in presence of 1 uM ketoconazole CYP3A4 inhibitor; assay type: ADME, Macaca fascicularis; conditions: 0.5 h
Summary of the method: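 Chemical inhibition: selective P450 inhibitors (furafylline, sulfaphenazole, ketoconazole) added to liver microsome incubations in 100 mM potassium phosphate pH 7.4 with NADPH-generating system at 37°C. Hydroxylated metabolite formation quantified by UFLC at 294 nm against standards. Mean ± S.D. of three experiments in duplicate.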

[23] = Drug metabolism in Swiss-Hauschka (ICR) mouse liver microsomes assessed as 1alpha-hydroxylcinobufagin formation per mg of protein at 100 uM at 37 degC after 30 mins by UFLC-ESI-MS analysis; assay type: ADME; conditions: 0.5 h; summary of the method: as §1
[24] = tested on: Liver microsome; assay: Drug metabolism in human liver microsomes assessed as 5beta-hydroxylcinobufagin formation at 100 uM at 37 degC after 30 mins by UFLC-ESI-MS analysis in presence of 10 uM quinidine CYP2D6 inhibitor; assay type: ADME; conditions: 0.5 h; summary of the method: as §2
[25] = tested on: Liver microsome; assay: Drug metabolism in human liver microsomes assessed as 5beta-hydroxylcinobufagin formation at 100 uM at 37 degC after 30 mins […] in presence of 50 uM clomethiazole CYP2E1 inhibitor; assay type: ADME; conditions: 0.5 h
[26] = Drug metabolism in cynomolgus monkey liver microsomes assessed as 1alpha-hydroxylcinobufagin formation at 100 uM at 37 degC after 30 mins by UFLC-ESI-MS analysis; assay type: ADME, Macaca fascicularis; conditions: 0.5 h, read-out: Km(app); summary of the method: as §1

Question: Which results are given for `CC(=O)O[C@H]1[C@H]2O[C@]23[C@@H]2CC[C@@H]4C[C@@H](O)CC[C@]4(C)[C@H]2CC[C@]3(C)[C@H]1c1ccc(=O)oc1` [CINOBUFAGIN]?
Answer: Drug metabolism [1]: metabolite_detected; Drug metabolism [2]: metabolite_detected; Drug metabolism [3]: metabolite_detected; Drug metabolism [4]: metabolite_not_detected; Drug metabolism [5]: metabolite_detected; Drug metabolism [6]: metabolite_detected; Drug metabolism [7]: metabolite_detected; Drug metabolism [8]: metabolite_detected; Drug metabolism [9]: metabolite_detected; Drug metabolism [10]: metabolite_detected; Drug metabolism [11]: metabolite_detected; Drug metabolism [12]: metabolite_detected; Drug metabolism [13]: metabolite_detected; Vmax/Km [14]: 47.2 µL/min/mg; Vmax/Km [15]: 62 µL/min/mg; Vmax/Km [16]: 387.9 µL/min/mg; Vmax [17]: 0.65 nmol/min/mg; Km [18]: 20.4 µM; Km [19]: 8.5 µM; Km [20]: 10.1 µM; Vmax/Km [21]: 57.4 µL/min/mg; Drug metabolism [22]: metabolite_not_detected; Vmax [23]: 8.39 nmol/min/mg; Drug metabolism [24]: metabolite_detected; Drug metabolism [25]: metabolite_detected; Km [26]: 34.2 µM
